Data as given in ChEMBL document CHEMBL3797028, “Novel S1P1 receptor agonists - Part 4: Alkylaminomethyl substituted aryl head groups” (Eur J Med Chem, 2016).
pEC50: −log10 of the molar value. Active and inactive are the calls of the source. No cut-off for these calls is given here.

Assays:
[1] = target: Sphingosine 1-phosphate receptor 3 (Homo sapiens, UniProt Q99500); experiment: Agonist activity at human recombinant S1PR3 expressed in CHO cell membranes assessed as [35S]GTPgammaS binding preincubated for 30 mins followed by [35S]GTPgammaS addition measured after 1 hr by topcount analysis; assay type: functional
Outline: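 Membranes from CHO cells expressing recombinant human S1P1 or S1P3 were used. Buffer was 20 mM Hepes pH 7.4, 100 mM NaCl, 5 mM MgCl2, 0.1% fatty-acid-free BSA, 2.5% DMSO and 50 pM 35S-GTPgammaS. GDP was […] for S1P3. Compound was preincubated 30 min at rt, then incubated 1 h at rt with 35S-GTPgammaS. Bound label was collected by filtration and counted. Specific binding was taken against 10 uM S1P. EC50 was the 50%-of-specific-binding concentration, reported as the geometric mean of at least three independent duplicate runs.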

[2] = target: T1, Sphingosine 1-phosphate receptor 1 (Homo sapiens, UniProt P21453); experiment: Agonist activity at human recombinant S1PR1 expressed in CHO cell membranes assessed as [35S]GTPgammaS binding preincubated for 30 mins followed by [35S]GTPgammaS addition measured after 1 hr by topcount analysis
Rattus norvegicus [3] = experiment: Change in circulating lymphocyte count in Wistar rat at 10 mg/kg administered as single dose through oral gavage after 24 hrs relative to control; assay type: functional
Outline: (§1)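 Male Wistar rats (RccHan:WIST; n = 6) were given a single oral gavage dose of compound in DMSO plus 7.5% succinylated gelatine (final 5% DMSO). Blood lymphocytes were counted just before dosing and at later timepoints. Percent change was calculated per animal relative to the pre-dose value and compared with a vehicle-treated group, reported as the mean. A ±15% change was treated as baseline, and a reduction of about 60% or more as maximal.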

Rattus norvegicus [4] = experiment: Change in circulating lymphocyte count in Wistar rat at 10 mg/kg administered as single dose through oral gavage after 6 hrs relative to control; assay type: functional; outline: as §1
Rattus norvegicus [5] = experiment: Change in circulating lymphocyte count in Wistar rat at 10 mg/kg administered as single dose through oral gavage after 3 hrs relative to control; assay type: functional; outline: as §1
[6] = Apparent oral clearance in Wistar rat plasma at 1 to 10 mg/kg administered through gavage by LC-MS/MS analysis; assay type: ADME, organism-based
Outline: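 Male Wistar rats received a single oral gavage dose of compound dissolved in DMSO and added to 7.5% succinylated gelatine in water (final 5% DMSO). EDTA plasma was spun at 3000 g for 10 min at 4 °C and analysed by LC-MS/MS after protein precipitation. Oral clearance was estimated from the plasma concentration–time data. In vivo intrinsic clearance used the well-stirred liver model, assuming complete absorption.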

[7] = Selectivity ratio of EC50 for human recombinant S1PR3 expressed in CHO cell membranes to EC50 for human recombinant S1PR1 expressed in CHO cell membranes; assay type: cell-based
Outline: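 Compound and membranes are pre-incubated 30 min at rt, then incubated 1 h at rt, filtered and counted. EC50 is the concentration giving 50% of S1P-defined specific binding, as the geometric mean of ≥3 independent duplicate runs. Ratio = EC50 S1PR3/EC50 S1PR1.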

[8] = Apparent intrinsic clearance in Wistar rat liver microsomes at 1 uM after 2.5 to 15 mins by LC-MS/MS analysis in presence of NADPH; assay type: ADME; details: read-out: CLH(app)
Outline: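 Compound at 1 uM starting concentration was depleted by 0.5 mg/mL rat liver microsomes in 100 mM sodium phosphate pH 7.4 at 37 °C, with shaking under air. Reactions were started with an NADPH-regenerating system. Samples were taken at 0, 2.5, 5, 10 and 15 min, quenched in ice-cold methanol and analysed by LC-MS/MS. CLint,app came from first-order decay fitting.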

[9] = Distribution coefficient, log D between 1-octonol and phosphate buffer at pH 7; assay type: physicochemical; details: 1-octanol/phosphate buffer
Outline: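 Partition was between 1-octanol and phosphate buffer at pH 7.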

[10] = Fraction unbound in Wistar rat liver microsomes incubated for 6 hrs by LC-MS/MS based equilibrium dialysis method; assay type: ADME
Outline: (§2)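 Rapid equilibrium dialysis was run on a shaker for 6 h at 37 °C. The donor side held rat plasma (pH 7.2–7.6) or 1 mg/mL rat liver microsomes in phosphate buffer pH 7.4. The receiver side held phosphate buffer pH 7.4. Both sides were measured by LC-MS/MS to give free fraction and recovery.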

[11] = Fraction unbound in Wistar rat plasma incubated for 6 hrs by LC-MS/MS based equilibrium dialysis method; assay type: ADME, cell-free; outline: as §2
Liver microsome = experiment: Unbound fraction corrected apparent intrinsic clearance in Wistar rat liver microsomes at 1 uM after 2.5 to 15 mins by LC-MS/MS analysis in presence of NADPH; assay type: ADME
Outline: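 Apparent CLint was measured by microsomal substrate depletion: 1 uM start, 0.5 mg/mL rat liver microsomes, pH 7.4, 37 °C, NADPH-regenerating system, sampling 0–15 min, LC-MS/MS. It was then divided by the unbound microsomal fraction, which was determined by rapid equilibrium dialysis of 1 mg/mL microsomes for 6 h at 37 °C.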

[12] = Plasma concentration in Wistar rat at 10 mg/kg administered as single dose through oral gavage after 3 hrs by LC-MS/MS analysis; assay type: ADME, organism-based
Outline: (§3)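 Single oral gavage dose to male Wistar rats in DMSO/7.5% succinylated gelatine (final 5% DMSO). Blood was drawn into EDTA at the lymphocyte-count timepoints. Plasma was prepared at 3000 g for 10 min at 4 °C and analysed by LC-MS/MS after protein precipitation.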

[13] = Plasma concentration in Wistar rat at 10 mg/kg administered as single dose through oral gavage after 6 hrs by LC-MS/MS analysis; assay type: ADME, organism-based; outline: as §3
[14] = Plasma concentration in Wistar rat at 10 mg/kg administered as single dose through oral gavage after 24 hrs by LC-MS/MS analysis; assay type: ADME, organism-based; outline: as §3
[15] = Plasma concentration in Wistar rat at 10 mg/kg administered as single dose through oral gavage after 72 hrs by LC-MS/MS analysis; assay type: ADME, organism-based; outline: as §3
[16] = target: T1, Sphingosine 1-phosphate receptor 1; experiment: Partial agonist activity at human recombinant S1PR1 expressed in CHO cells by receptor internalization assay; assay type: cell-based
Rattus norvegicus [17] = species on record: Rattus norvegicus; experiment: Intrinsic clearance in rat liver microsomes scaled to body weight; details: in vitro
[18] = Drug recovery in Wistar rat liver microsomes incubated for 6 hrs by LC-MS/MS based equilibrium dialysis method; assay type: ADME; details: read-out: Drug recovery; outline: as §2

Sequence of Sphingosine 1-phosphate receptor 3 (Q99500 whole entry): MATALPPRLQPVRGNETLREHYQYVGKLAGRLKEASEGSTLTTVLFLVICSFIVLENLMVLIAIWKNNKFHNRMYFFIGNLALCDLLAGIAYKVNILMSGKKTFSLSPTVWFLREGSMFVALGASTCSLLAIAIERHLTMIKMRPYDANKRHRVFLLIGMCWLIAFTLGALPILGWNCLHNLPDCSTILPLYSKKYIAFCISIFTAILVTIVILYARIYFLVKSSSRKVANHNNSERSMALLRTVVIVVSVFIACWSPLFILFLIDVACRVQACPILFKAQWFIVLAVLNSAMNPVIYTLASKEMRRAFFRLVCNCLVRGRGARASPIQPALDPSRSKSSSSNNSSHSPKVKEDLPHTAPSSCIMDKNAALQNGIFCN
T1 sequence (P21453 whole entry): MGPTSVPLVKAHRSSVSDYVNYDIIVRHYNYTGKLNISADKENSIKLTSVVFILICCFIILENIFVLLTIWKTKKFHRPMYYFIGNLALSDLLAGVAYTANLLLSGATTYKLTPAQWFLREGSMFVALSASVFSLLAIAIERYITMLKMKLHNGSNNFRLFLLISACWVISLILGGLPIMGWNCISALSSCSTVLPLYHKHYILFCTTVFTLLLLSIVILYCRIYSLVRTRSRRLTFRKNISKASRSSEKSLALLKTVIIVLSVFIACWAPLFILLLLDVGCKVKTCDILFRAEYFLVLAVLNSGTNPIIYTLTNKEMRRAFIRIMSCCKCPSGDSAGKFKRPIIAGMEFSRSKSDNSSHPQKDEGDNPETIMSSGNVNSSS

Compound | pEC50 [1] | pEC50 [2] | Activity (Rattus norvegicus [3]) | Activity (Rattus norvegicus [4]) | Activity (Rattus norvegicus [5]) | CL/F [6] | Ratio EC50 [7] | microsomal CLint at 1 µM [8] | logD [9] | fraction unbound at 6 h [10] | fraction unbound at 6 h [11] | CL free (Liver microsome) | concentration at 3 h [12] | concentration at 6 h [13] | concentration at 24 h [14] | concentration at 72 h [15] | Activity [16] | CL (Rattus norvegicus [17]) | recovery at 6 h [18]
CCc1cc(-c2noc(-c3cc(C)cc(CN(C)CC(C)C)c3)n2)cc(C)c1OC[C@@H](O)CNC(=O)CO | 7.00 | 8.68 | -44% | -53% | -52% | 8 mL/min/kg | 48 | 20 µL/min/mg | > 4.1 | 0.027 | < 0.001 | 740 µL/min/mg | 1380 ng/mL | 1120 ng/mL | 342 ng/mL | 3.7 ng/mL | inactive | 1330 mL/min/kg | –
CCc1cc(-c2noc(-c3ccc(CN(C)CC(C)C)c(C)c3)n2)cc(C)c1OC[C@@H](O)CNC(=O)CO | 6.24 | 7.89 | – | – | – | – | 44 | 74 µL/min/mg | > 4.1 | 0.001 | < 0.001 | – | – | – | – | – | – | – | < 80%
CCCCN(C)Cc1cc(C)cc(-c2nc(-c3cc(C)c(OC[C@@H](O)CNC(=O)CO)c(CC)c3)no2)c1 | 6.37 | 8.59 | -6% | -57% | -60% | – | 163 | 183 µL/min/mg | > 4.1 | 0.025 | < 0.001 | 7300 µL/min/mg | – | – | – | – | – | – | < 80%
CCc1cc(-c2noc(-c3cc(C)c(CN(C)C)s3)n2)cc(C)c1OC[C@@H](O)CNC(=O)CO | 6.18 | – | 5% | -56% | -64% | 275 mL/min/kg | – | 1220 µL/min/mg | 3.2 | 0.15 | 0.012 | 8100 µL/min/mg | 106 ng/mL | 31 ng/mL | < 4 ng/mL | – | – | 14600 mL/min/kg | –
CCc1cc(-c2noc(-c3cc(C)cc(CN(C)CC)c3)n2)cc(C)c1OC[C@@H](O)CNC(=O)CO | 5.90 | 8.44 | 24% | -58% | -57% | – | 347 | > 1250 µL/min/mg | 3.4 | 0.25 | 0.012 | > 5000 µL/min/mg | – | – | – | – | – | – | < 80%
CCc1cc(-c2nc(-c3cc(C)c(OC[C@@H](O)CNC(=O)CO)c(CC)c3)no2)ccc1CN(C)C | 6.32 | 8.89 | 27% | -61% | -56% | – | 369 | 1010 µL/min/mg | 3.8 | 0.11 | 0.005 | 9200 µL/min/mg | – | – | – | – | – | – | < 80%
CCc1cc(-c2noc(-c3cc(C)nc(CN(C)CC(C)C)c3)n2)cc(C)c1OC[C@@H](O)CNC(=O)CO | 6.25 | 8.49 | 1% | -75% | -80% | 80 mL/min/kg | 175 | 197 µL/min/mg | 3.8 | 0.18 | 0.004 | 1090 µL/min/mg | 385 ng/mL | 176 ng/mL | < 2 ng/mL | – | – | 1970 mL/min/kg | < 80%
CCc1cc(-c2noc(-c3cc(C)cc(CN(C)C)c3)n2)cc(C)c1OC[C@@H](O)CNC(=O)CO | 5.70 | – | 21% | -37% | -44% | – | – | > 1250 µL/min/mg | 2.8 | 0.26 | 0.029 | > 4800 µL/min/mg | – | – | – | – | – | – | –
